From ChEMBL document CHEMBL4837218, “Synthesis and in vitro antitumour activity of 4(R)-methyl-3-O-phosphonomethyl-α-l-threose nucleosides” (Eur J Med Chem, 2021)

How the values were obtained:
HeLa = assay: Anticancer activity against human HeLa cells assessed as inhibition of cell growth measured after 72 hrs by MTT assay; type: functional, cell-based
Outline: (§1)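 Cells seeded at 3000 exponentially growing cells/well and incubated 12 h at 37 °C. Medium then replaced with fresh medium containing graded compound concentrations for 72 h; 5-FU positive control. MTT (5 mg/mL solution) added for 4 h, formazan dissolved in DMSO, absorbance read at 570 nm (reference 630 nm). Relative percentage inhibition of viable cells calculated; IC50 reported as mean ± standard deviation.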

MCF7 = assay: Anticancer activity against human MCF7 cells assessed as inhibition of cell growth measured after 72 hrs by MTT assay; type: functional, cell-based; conditions: MCF7, 72 h; outline: as §1
MGC-803 = assay: Anticancer activity against human MGC-803 cells assessed as inhibition of cell growth measured after 72 hrs by MTT assay; type: functional, cell-based; conditions: MGC-803, 72 h; outline: as §1
[1] = system: Human immunodeficiency virus 1; assay: Anti-HIV activity against HIV-1 3B infected in human MT4 cells assessed as protection against virus-induced cytopathicity measured after 5 days by MTT assay; type: functional, organism-based; conditions: Human immunodeficiency virus 1, 3B, MT4, 120 h

Row | SMILES | IC50 (HeLa) | IC50 (MCF7) | IC50 (MGC-803) | EC50 [1]
1 | Cc1cn([C@H]2C[C@@H](OCP(=O)(O)O)CO2)c(=O)[nH]c1=O | – | – | – | 6.59 µM
2 | C[C@H]1O[C@@H](n2cnc3c(N)ncnc32)[C@H](O)[C@H]1OCP(=O)(O)O | > 16 µM | > 16 µM | > 16 µM | –
3 | C[C@H]1O[C@@H](n2ccc(N)nc2=O)[C@H](O)[C@H]1OCP(=O)(O)O | > 16 µM | > 16 µM | > 16 µM | –
4 | Cc1cn([C@@H]2O[C@H](C)[C@H](OCP(=O)(O)O)[C@H]2O)c(=O)[nH]c1=O | > 16 µM | > 16 µM | > 16 µM | –
5 | C[C@H]1O[C@@H](n2cc(Cl)c(=O)[nH]c2=O)[C@H](O)[C@H]1OCP(=O)(O)O | > 16 µM | > 16 µM | > 16 µM | –
6 | Nc1ncnc2c1ncn2[C@H]1C[C@@H](OCP(=O)(O)O)CO1 | – | – | – | 2.5 µM

More lines, main results first:

Row | IC50 (HeLa) | IC50 (MCF7) | IC50 (MGC-803) | SMILES | EC50 [1]
7 | > 16 µM | > 16 µM | > 16 µM | C[C@H]1O[C@@H](n2ccc(=O)[nH]c2=O)[C@H](O)[C@H]1OCP(=O)(O)O | –
8 | > 16 µM | > 16 µM | > 16 µM | C[C@H]1O[C@@H](n2cc(F)c(N)nc2=O)[C@H](O)[C@H]1OCP(=O)(O)O | –
9 | > 16 µM | > 16 µM | > 16 µM | C[C@H]1O[C@@H](n2cc(F)c(=O)[nH]c2=O)[C@H](O)[C@H]1OCP(=O)(O)O | –
